In general, GI50 refers to the concentration that inhibits growth by half. A low value points to more potent growth inhibition. As usually defined, the LC50 is the concentration that kills 50% of the test population.

What all share (type): functional
Experiment [1] concerns HL-60(TB). In words: Growth inhibition of human HL-60(TB) cells after 48 hrs by coulter counting analysis. The note with it: HL-60, 48 h. A digest of the protocol:
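Five-dose screen (0.01-100 µM, DMSO-solubilized, under 1% DMSO final), cells in RPMI 1640 + 10% FBS at 6×10^4 cells/ml, duplicate wells, 37 °C, 5% CO2, 48 h. Cells then diluted tenfold in saline and counted by Coulter counter with dilution correction. Controls held buffer/saline/DMSO at matching dilutions. GI50 derived from log concentration-percent growth inhibition curves.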

Another experiment deals with 786-0. In words: Growth inhibition of human 786-0 cells at 10 uM after 48 hrs by sulforhodamine B assay relative to control. The note with it: 786-0, 48 h, read-out: GI. The method, boiled down:
(§1)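 NCI-60 primary screen at a single dose of 10 µM with 48 h continuous exposure. Growth or viability read by sulforhodamine B protein staining and expressed as percent growth inhibition versus untreated cells.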

The test system of another experiment is NCI-H522. The experiment in a line: Growth inhibition of human NCI-H522 cells at 10 uM after 48 hrs by sulforhodamine B assay relative to control. The note with it: NCI-H522, 48 h, read-out: GI. A digest of the protocol:
(§2)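 NCI-60 primary screen at a single 10 µM dose. Continuous 48 h exposure, with growth or viability estimated by sulforhodamine B protein staining. Reported as percent growth inhibition of treated cells relative to untreated growth.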
A general note: The SRB assay estimates cell density from bound dye.

Another experiment deals with KM12. The experiment in a line: Growth inhibition of human KM12 cells at 10 uM after 48 hrs by sulforhodamine B assay relative to control. The note with it: KM12, 48 h, read-out: GI. A digest of the protocol: as §1
A further experiment relates to NCI-H23. In words: Growth inhibition of human NCI-H23 cells at 10 uM after 48 hrs by sulforhodamine B assay relative to control. The note with it: NCI-H23, 48 h, read-out: GI. The method, boiled down: as §2
Another experiment has as its system RPMI-8226. In words: Growth inhibition of human RPMI8226 cells at 10 uM after 48 hrs by sulforhodamine B assay relative to control. The note with it: RPMI-8226, 48 h, read-out: GI. A digest of the protocol:
as §2

A further experiment has as its system IGROV-1. The experiment in a line: Growth inhibition of human IGROV1 cells at 10 uM after 48 hrs by sulforhodamine B assay relative to control. The note with it: IGROV-1, 48 h, read-out: GI. A digest of the protocol: as §1
Experiment [2] can be described thus: Growth inhibition of human NCI-ADR-RES cells at 10 uM after 48 hrs by sulforhodamine B assay relative to control. The note with it: read-out: GI. The method, boiled down:
as §2

Experiment [3] can be described thus: Growth inhibition of human […] cells after 48 hrs by coulter counting analysis. A digest of the protocol:
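NCI five-dose screen at 0.01-100 µM, diluted from DMSO stocks in buffered saline (final DMSO <1%). Cells at 6×10^4 cells/ml in RPMI 1640 with 10% FBS, in duplicate wells, at 37 °C under 5% CO2 for 48 h. Cells diluted tenfold in saline and Coulter-counted. GI50, TGI and LC50 taken from log concentration-growth inhibition curves.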

A further experiment relates to SNB-75. In words: Growth inhibition of human SNB75 cells at 10 uM after 48 hrs by sulforhodamine B assay relative to control. The note with it: SNB-75, 48 h, read-out: GI. A digest of the protocol: as §2
The test system of another experiment is ACHN. In words: Growth inhibition of human ACHN cells at 10 uM after 48 hrs by sulforhodamine B assay relative to control. The note with it: read-out: GI. A digest of the protocol: as §1
Experiment [4] is described as follows: Growth inhibition of human MOLT4 cells at 10 uM after 48 hrs by sulforhodamine B assay relative to control. The note with it: MOLT-4, 48 h, read-out: GI. The method, boiled down: as §2
The test system of the next experiment is PC-3. The experiment in a line: Growth inhibition of human PC3 cells at 10 uM after 48 hrs by sulforhodamine B assay relative to control. The note with it: PC-3, 48 h, read-out: GI. A digest of the protocol:
as §2

The next experiment concerns HT-29. In words: Growth inhibition of human HT-29 cells at 10 uM after 48 hrs by sulforhodamine B assay relative to control. The note with it: HT-29, 48 h, read-out: GI. A digest of the protocol: as §1
A further experiment deals with MDA-MB-468. In words: Growth inhibition of human MDA-MB-468 cells at 10 uM after 48 hrs by sulforhodamine B assay relative to control. The note with it: MDA-MB-468, 48 h, read-out: GI. The method, boiled down:
as §2

Experiment [5] can be described thus: Growth inhibition of human OVCAR3 cells at 10 uM after 48 hrs by sulforhodamine B assay relative to control. The note with it: OVCAR-3, 48 h, read-out: GI. A digest of the protocol:
as §2

Experiment [6] is described as follows: Growth inhibition of human PC549 cells after 48 hrs by coulter counting analysis. The method, boiled down:
(§3)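 Five-dose NCI-60 follow-up, 0.01–100 µM, made from DMSO stock in buffered saline (final DMSO <1%), in duplicate wells. Cells in RPMI 1640 with 10% FBS at 6×10^4 cells/ml, 37 °C, 5% CO2, 48 h. Cells diluted tenfold in saline, Coulter-counted and corrected for dilution. GI50, TGI and LC50 taken from log concentration–percent growth curves.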

The next experiment relates to U-251. The experiment in a line: Growth inhibition of human U251 cells at 10 uM after 48 hrs by sulforhodamine B assay relative to control. The note with it: U-251, 48 h, read-out: GI. The method, boiled down: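 NCI-60 primary single-dose screen at 10 µM with continuous 48 h exposure. Cell viability/growth read by sulforhodamine B protein staining. Reported as percent growth inhibition relative to untreated cells.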

The subject of experiment [7] is HL-60(TB). In words: Growth inhibition of human HL-60(TB) cells at 10 uM after 48 hrs by sulforhodamine B assay relative to control. The note with it: HL-60, 48 h, read-out: GI. The method, boiled down: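 Single-dose primary screen at 10 µM across the NCI 60 panel, 48 h continuous exposure. Growth estimated by sulforhodamine B protein staining and reported as percentage growth inhibition relative to untreated control.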

The nature of experiment [8]: Growth inhibition of human LOXIMVI cells at 10 uM after 48 hrs by sulforhodamine B assay relative to control. The note with it: LOX IMVI, read-out: GI. A digest of the protocol:
as §1

Experiment [9] in a line: Growth inhibition of human HOP92 cells at 10 uM after 48 hrs by sulforhodamine B assay relative to control. The note with it: HOP-92, 48 h, read-out: GI. A digest of the protocol: as §1
The subject of another experiment is CAKI-1. The experiment in a line: Growth inhibition of human CAKI-1 cells at 10 uM after 48 hrs by sulforhodamine B assay relative to control. The note with it: CAKI-1, 48 h, read-out: GI. A digest of the protocol:
as §1

The next experiment deals with MCF7. In words: Growth inhibition of human MCF7 cells at 10 uM after 48 hrs by sulforhodamine B assay relative to control. The note with it: MCF7, 48 h, read-out: GI. A digest of the protocol:
as §1

Experiment [10] can be described thus: Growth inhibition of human RXF393 cells at 10 uM after 48 hrs by sulforhodamine B assay relative to control. The note with it: RXF 393, 48 h, read-out: GI. A digest of the protocol:
as §2

Experiment [11] concerns SR. In words: Growth inhibition of human SR cells after 48 hrs by coulter counting analysis. A digest of the protocol: as §3
Experiment [12] deals with SR. In words: Growth inhibition of human SR cells at 10 uM after 48 hrs by sulforhodamine B assay relative to control. The note with it: read-out: GI. A digest of the protocol: as §2
The next experiment concerns MDA-MB-435. In words: Growth inhibition of human MDA-MB-435 cells at 10 uM after 48 hrs by sulforhodamine B assay relative to control. The note with it: MDA-MB-435, 48 h, read-out: GI. A digest of the protocol: as §1

In turn, `COc1c2ccoc2c(/C=C/C=O)c2oc(-c3ccccc3)cc(=O)c12` yielded a GI50 in the experiment with HL-60(TB) [1] of 2330 nM.

For `COc1c2occc2c(OC)c2c(=O)c(CN3CCOCC3)c(/C=C/c3ccc(N(C)C)cc3)oc12`, the inhibition of growth at 10 µM in the experiment on 786-0 came to 95%; in the experiment on NCI-H522, 84%; in the experiment on KM12 it was 73%; in the experiment on NCI-H23, 80%; in the experiment with RPMI-8226, 80%; in the experiment on IGROV-1 it was 78%. Further, the inhibition of growth at 10 µM worked out at 87% in experiment [2]; 99% in the experiment with SNB-75; 89% with ACHN; 88% in experiment [4]; 87% with PC-3; 82% in the experiment on HT-29. Also, the inhibition of growth at 10 µM stood at 70% with MDA-MB-468; 88% in experiment [5]; 69% with U-251; 64% in the experiment on HL-60(TB) [7]; 65% in experiment [8]. The GI50 in the experiment with HL-60(TB) [1] stood at 1550 nM; in experiment [3], 1680 nM; in experiment [6] it was 2870 nM. Moreover, the LC50 in the experiment with HL-60(TB) [1] was 9700 nM.

In the case of `COc1c(C(=O)/C=C/c2ccc(Cl)cc2)c(O)c(Br)c2occc12`, the GI50 in the experiment with HL-60(TB) [1] amounted to 1720 nM; in experiment [3], 3120 nM; in [6], 2540 nM.

For the compound `COc1c2occc2c(OC)c2c(=O)c(CN3CCOCC3)c(/C=C/c3ccc(Cl)cc3)oc12`, the inhibition of growth at 10 µM with RPMI-8226 was determined as 60%; in the experiment with ACHN, 66%; in experiment [4], 93%; in the experiment with PC-3, 72%; with MDA-MB-468, 86%; in [5], 68%. In addition, the figures for the inhibition of growth at 10 µM (in [9]; in the experiment with CAKI-1; in the experiment on HL-60(TB) [7]) were 95%, 61% and 60%, respectively.

`C=CCc1c2c(c(OC)c3ccoc13)C(=O)/C(=C/c1ccccc1OC)O2`: the inhibition of growth at 10 µM in the experiment with NCI-H23 is 80%; in the experiment with RPMI-8226, 71%; in [2], 65%; in the experiment with SNB-75, 64%; in the experiment on MCF7, 67%; in [10] it was 75%. Moreover, the inhibition of growth at 10 µM (with CAKI-1; in experiment [8]) was 62% in each case. Moreover, halving of growth in the experiment on SR [11] (GI50) required 3160 nM.

`COc1ccccc1/C=C/C(=O)c1c(O)cc2occc2c1OC`: the inhibition of growth at 10 µM worked out at 62% in the experiment with SR [12]; 63% in the experiment on KM12; 86% in the experiment with RPMI-8226; 60% with MCF7; 66% in experiment [4]; 84% in the experiment on MDA-MB-468. The inhibition of growth at 10 µM in the experiment with MDA-MB-435 came to 74%.

As to `C=CCc1c(O)c(C(=O)/C=C/c2ccc(Cl)cc2)c(OC)c2ccoc12`, the GI50 in the experiment with SR [11] turned out to be 2770 nM.

The compound `C=CCc1c(O)c(C(=O)/C=C/c2ccccc2)c(OC)c2ccoc12` had a GI50 with SR [11] of 2150 nM. This GI50 and that of the compound before are within 1.5-fold of each other.

In the experiment with HL-60(TB) [1], `COc1ccc(-c2cc(=O)c3c(OC)c4ccoc4c(/C=C/C=O)c3o2)cc1` displayed a GI50 of 2720 nM.

For `COc1c(C(=O)/C=C/c2ccccc2)c(O)cc2occc12`, the inhibition of growth at 10 µM in the experiment on SR [12] stood at 72%; in the experiment with KM12 it was 64%; in the experiment with RPMI-8226, 86%; in experiment [2] it was 68%; in the experiment on SNB-75, 86%; in the experiment on MCF7, 76%. Further, the inhibition of growth at 10 µM amounted to 89% in [4] and 68% in the experiment on MDA-MB-435. Moreover, in the experiment on SR [11], halving of growth (GI50) required 3270 nM.

Source of the values: ChEMBL document CHEMBL3286372, “Design, synthesis and structure-activity relationship of novel semi-synthetic flavonoids as antiproliferative agents” (2014).
